Experimental findings from ChEMBL document CHEMBL5335840, “Stereoselective synthesis and antiproliferative activity of allo-gibberic acid-based 1,3-aminoalcohol regioisomers” (RSC Med Chem, 2024) are described below.

SMILES strings stand for the structures.

For one data set, the system named is MDA-MB-231. The data set is described as follows: Antiproliferative activity against human MDA-MB-231 cells assessed as inhibition of cell growth incubated for 72 hrs by MTT assay. The data set is classed as functional, cell-based. The following applies: MDA-MB-231, 72 h. The method, boiled down:
(§1)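 Cells kept in Eagle's MEM with 10% FBS, 1% non-essential amino acids and 1% antibiotic-antimycotic at 37 °C, 5% CO2. Seeded at 5000 cells per well and incubated overnight before compound addition. Growth inhibition tested at 10 and 30 μM, IC50 from 1.0–30.0 μM (four concentrations). MTT added for 4 h, formazan dissolved in DMSO, absorbance read at 545 nm. Untreated control, two experiments of five wells.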
For orientation: Formazan colour is commonly taken as a measure of viable cells.

Another data set deals with HeLa. Kind of data set: Antiproliferative activity against human HeLa cells assessed as inhibition of cell growth incubated for 72 hrs by MTT assay. The data set is classed as functional, cell-based. The method in brief:
as §1

The subject of another data set is SiHa. Kind of data set: Antiproliferative activity against human SiHa cells assessed as inhibition of cell growth incubated for 72 hrs by MTT assay. The data set is classed as functional, cell-based. The method in brief: as §1
The next data set has as its system A2780. Kind of data set: Antiproliferative activity against human A2780 cells assessed as inhibition of cell growth incubated for 72 hrs by MTT assay. Particulars: A2780, 72 h. Type of data set: functional, cell-based. The method in brief:
as §1

Data set [1] in a line: Cytotoxicity against mouse NIH/3T3 cells assessed as inhibition of cell growth incubated for 72 hrs by MTT assay. Type of data set: toxicity, cell-based, NIH3T3. The method, boiled down: as §1
The next data set has as its system MCF7. Kind of data set: Antiproliferative activity against human MCF7 cells assessed as inhibition of cell growth incubated for 72 hrs by MTT assay. Type of data set: functional, cell-based. The following applies: MCF7, 72 h. The method in brief: as §1

Turning to `CCOC(=O)[C@H]1c2c(C)cccc2[C@H]2CC[C@@]3(CNCc4ccc(OC)cc4)C[C@]21C[C@H]3O`, the IC50 in the data set on MDA-MB-231 turned out to be 6.5 µM; in the data set on HeLa, 12.9 µM; in the data set on SiHa, 17.7 µM; in the data set on A2780, 13.8 µM; in the data set on MCF7, 4.08 µM. For the same molecule, the IC50 at 72 h in data set [1] was found to be 14.7 µM.
Regarding `CCOC(=O)[C@H]1c2c(C)cccc2[C@H]2CC[C@@]3(CO)C[C@]21C[C@@H]3N[C@@H](C)c1cccc2ccccc12`, the IC50 with MDA-MB-231 was found to be 10.4 µM; with HeLa it was 20.7 µM; in the data set with SiHa, 22.3 µM; with MCF7, 3.43 µM. Besides, in data set [1], the IC50 at 72 h was 6.02 µM.
For the molecule `CCOC(=O)[C@H]1c2c(C)cccc2[C@H]2CC[C@@]3(CN[C@@H](C)c4ccc5ccccc5c4)C[C@]21C[C@H]3O`, the IC50 in the data set with HeLa came out at 5.1 µM; with SiHa, 4.36 µM; in the data set with MCF7, 3.66 µM. Besides, in data set [1], the IC50 at 72 h was 4.62 µM.
As for `CCOC(=O)[C@H]1c2c(C)cccc2[C@H]2CC[C@@]3(CO)C[C@]21C[C@@H]3N[C@H](C)c1cccc2ccccc12`, the IC50 in the data set with MDA-MB-231 came out at 19.3 µM; in the data set with HeLa, 18.6 µM; in the data set with SiHa it was 22.7 µM; with A2780 it was 4.57 µM; with MCF7 it was 7.07 µM. Further, the IC50 at 72 h in data set [1] came to 14.5 µM.
On to `CCOC(=O)[C@H]1c2c(C)cccc2[C@H]2CC[C@@]3(CO)C[C@]21C[C@@H]3NCc1cc(Br)ccc1O`, for which the IC50 in the data set with MDA-MB-231 was determined as 6.48 µM; in the data set with HeLa, 5.06 µM; in the data set on SiHa, 21.9 µM; with A2780, 5.08 µM; in the data set with MCF7, 3.85 µM. Further, the IC50 at 72 h in data set [1] came out at 19.7 µM.
In the case of `CCOC(=O)[C@H]1c2c(C)cccc2[C@H]2CC[C@]3(O)C[C@@]21C[C@]3(O)CN[C@@H](C)c1cccc2ccccc12`, the IC50 with MDA-MB-231, in the data set with HeLa, in the data set on SiHa and with A2780 was 4.38 µM throughout. For the same molecule, in data set [1], the IC50 at 72 h stood at 4.38 µM.
As for `CCOC(=O)[C@H]1c2c(C)cccc2[C@H]2CC[C@@]3(CO)C[C@]21C[C@@H]3NCCc1c[nH]c2ccccc12`, the IC50 with MDA-MB-231 worked out at 4.71 µM; in the data set on HeLa, 4.01 µM; in the data set on SiHa, 4.12 µM; in the data set on A2780, 4.57 µM; in the data set on MCF7, 3.14 µM. Besides, the IC50 at 72 h in data set [1] came to 13 µM.
On to `CCOC(=O)[C@H]1c2c(C)cccc2[C@H]2CC[C@@]3(CNCc4cc(Br)ccc4O)C[C@]21C[C@H]3O`, for which the IC50 in the data set with MDA-MB-231 is 4.99 µM; in the data set on HeLa it was 4.71 µM; with SiHa, 20.6 µM; in the data set on A2780, 5.39 µM; with MCF7, 2.42 µM. Besides, in data set [1], the IC50 at 72 h was 13 µM.
In the case of `CCOC(=O)[C@H]1c2c(C)cccc2[C@H]2CC[C@@]3(CNCc4ccc(F)cc4)C[C@]21C[C@H]3O`, the IC50 worked out at 7.71 µM with MDA-MB-231, 18.8 µM in the data set on HeLa, 8.4 µM with SiHa and 4.4 µM in the data set with MCF7. For the same molecule, the IC50 at 72 h in data set [1] amounted to 15.2 µM.

Broadly, the IC50 is the concentration that inhibits the measured activity by half.
